Molecular target: Signal transducer and activator of transcription 3 (Homo sapiens, UniProt P40763)
Assay: Inhibition of IFN gamma-induced STAT3 (unknown origin) activation in HeLa-STAT3-Luc cells after 6 hrs by luciferase reporter gene assay
In short: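 HeLa-STAT3-Luc reporter cells (15 × 10⁴ cells/mL, DMEM with 10% FBS, 37 °C, 5% CO2) were preincubated with the compounds at rising concentrations, then stimulated with IFNγ for 6 h. Lysate luciferase is expressed as percent inhibition, with IFNγ-induced activity set as 100%.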

Chain of Signal transducer and activator of transcription 3 (P40763 whole entry): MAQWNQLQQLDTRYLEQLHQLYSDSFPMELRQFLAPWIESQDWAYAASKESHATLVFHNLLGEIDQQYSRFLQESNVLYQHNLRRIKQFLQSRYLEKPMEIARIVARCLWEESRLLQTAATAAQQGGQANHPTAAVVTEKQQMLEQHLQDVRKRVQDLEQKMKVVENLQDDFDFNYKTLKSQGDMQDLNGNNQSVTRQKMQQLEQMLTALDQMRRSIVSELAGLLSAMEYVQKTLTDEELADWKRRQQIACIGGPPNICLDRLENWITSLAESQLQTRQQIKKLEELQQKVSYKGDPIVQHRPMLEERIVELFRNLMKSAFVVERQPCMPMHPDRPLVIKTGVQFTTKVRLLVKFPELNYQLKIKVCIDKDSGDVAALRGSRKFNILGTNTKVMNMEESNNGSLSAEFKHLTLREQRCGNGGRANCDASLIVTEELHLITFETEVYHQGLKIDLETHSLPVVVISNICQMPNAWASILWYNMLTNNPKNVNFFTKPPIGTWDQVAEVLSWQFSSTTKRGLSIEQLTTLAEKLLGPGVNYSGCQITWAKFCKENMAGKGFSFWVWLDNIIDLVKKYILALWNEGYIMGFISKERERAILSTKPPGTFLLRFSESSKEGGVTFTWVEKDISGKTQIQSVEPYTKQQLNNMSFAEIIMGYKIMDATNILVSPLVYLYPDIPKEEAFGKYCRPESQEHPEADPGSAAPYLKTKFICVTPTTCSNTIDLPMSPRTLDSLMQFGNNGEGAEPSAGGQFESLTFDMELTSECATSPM

IC50: 14.2 µM
SMILES: CC(C)=CC(=O)C[C@H](C)c1ccc(C)cc1 [(+)-(S)-ar-turmerone]
